Measurements reported in ChEMBL document CHEMBL2407014, “Suberoylanilide hydroxamic acid, a histone deacetylase inhibitor, induces the production of anti-inflammatory cyclodepsipeptides from Beauveria felina” (J Nat Prod, 2013).
Starred links: 1 amine or outer side, 2 acyl side, 3 side chain; linkers in the order of their positions; H or OH if unused. Non-standard residues stand in square brackets, D forms with d. Residues, ends and D or L forms follow the SMILES beside them. ξ: configuration not given here. X1 = C[C@H]1CCN([*:1])[C@@H]1C(=O)[*:2]; X2 = CC1CCN([*:1])[C@@H]1C(=O)[*:2]; Hica(2S) = CC(C)C[C@H](O)C(=O)O; ξLac(3-iPr) = CC(C)CC(O)C(=O)O; NMeV = CN[C@H](C(=O)O)C(C)C; βAla = NCCC(=O)O

Key:
[1] = Antiinflammatory activity in human neutrophils assessed as inhibition of FMLP-induced superoxide anion production treated 5 mins before FMLP addition measured after 10 mins; format: functional, cell-based; conditions: Neutrophil
Summary of the method: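 Neutrophils from healthy adult donors' venous blood (dextran sedimentation, Ficoll centrifugation), with 0.5 mg/mL ferricytochrome c and 1 mM Ca²⁺, equilibrated 37 °C 2 min, compound 5 min, cytochalasin B (1 μg/mL) 3 min, then FMLP 100 nM for 10 min. SOD-inhibitable (100 U/mL) ferricytochrome c reduction read continuously at 550 nm; IC50 as 50% inhibition concentration.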

[2] = Cytotoxicity against human neutrophils by LDH release assay; format: cell-based; conditions: neutrophil
[3] = Antiinflammatory activity in human neutrophils assessed as inhibition of FMLP-induced elastase release treated 5 mins before FMLP addition; format: functional, cell-based; conditions: Neutrophil
Summary of the method: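 Neutrophils (6 × 10⁵/mL) with MeO-Suc-Ala-Ala-Pro-Val-p-nitroanilide substrate (100 μM), equilibrated 37 °C 2 min, compound 5 min, then activated with FMLP (100 nM)/cytochalasin B (0.5 μg/mL). Absorbance at 405 nm monitored continuously; results as percentage of initial elastase rate; IC50 as concentration giving 50% inhibition.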

Structure (SMILES) | IC50 [1] [µM] | IC50 [3] [µM] | Activity [2]
O=c1c(-c2ccc(O)cc2)coc2cc(O)cc(O)c12 [GENISTEIN] | 0.69 | 6.72 | –
CC(C)CC1OC(=O)CCNC(=O)[C@H](C(C)C)N(C)C(=O)[C@H](C(C)C)N(C)C(=O)[C@H](Cc2ccccc2)NC(=O)[C@@H]2CCCN2C1=O (stereo not given in full) [ISARIDIN E] (cyclo(F[NMeV][NMeV][βAla][ξLac(3-iPr)]P)) | 12.2 | 12.8 | Non-toxic
CC[C@H](C)[C@@H]1NC(=O)[C@@H]2[C@@H](C)CCN2C(=O)[C@@H](CC(C)C)OC(=O)CCNC(=O)[C@H](C)N(C)C(=O)[C@H](C(C)C)N(C)C1=O [ROSEOCARDIN] | – | 15.1 | Non-toxic

The next lines start with results.

IC50 [1] [µM] | IC50 [3] [µM] | Structure (SMILES) | Activity [2]
10 | – | CC(C)C[C@@H]1OC(=O)CCNC(=O)[C@H](C(C)C)N(C)C(=O)[C@H](C(C)C)NC(=O)[C@H](Cc2ccccc2)NC(=O)[C@@H]2CCCN2C1=O (cyclo(FV[NMeV][βAla][Hica(2S)]P)) | Non-toxic
10.9 | 10 | CC(C)C[C@@H]1OC(=O)CCNC(=O)[C@H](C(C)C)N(C)C(=O)[C@H](C(C)C)NC(=O)[C@H](Cc2ccccc2)NC(=O)[C@@H]2[C@@H](C)CCN2C1=O (cyclo(FV[NMeV][βAla][Hica(2S)][X1])) | Non-toxic
10.1 | 12.1 | CC(C)CC1OC(=O)CCNC(=O)[C@H](C(C)C)N(C)C(=O)[C@H](C(C)C)N(C)C(=O)[C@H](Cc2ccccc2)NC(=O)[C@@H]2C(C)CCN2C1=O (stereo not given in full) [ISARIDIN C2] (cyclo(F[NMeV][NMeV][βAla][ξLac(3-iPr)][X2])) | Non-toxic
